# Bioassay records deposited in PubChem BioAssay by several laboratories.
# CTSL1 counter: counter-screen for PFM18AAP inhibitors: inhibitors of F. hepatica cathepsin L1; AID 1906; inhibition, % at 5.96 µM; recombinant F. hepatica cathepsin L1, Z-Leu-Arg-MCA fluorescence; 300,000 compounds, 0.49% hits;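 active means inhibition above the mean of all tested compounds plus 3 SD, set per screening campaign, cut at about 17% in these data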;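 further: 0% = plate median of test compound wells and 100% = 1 µM Z-Phe-Ala-diazomethylketone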
# HKDC1 inh: blocks human hexokinase HKDC1 activity | 340,000 compounds, 0.16% hits | recombinant HKDC1, G6PDH/diaphorase resazurin coupled fluorescence | Q2TB90 | inhibition, % at 20 µM;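 active means inhibition above about 35% when tested at 20 µM, limit read from the data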;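 further: plate controls were DMSO wells with enzyme for no effect and DMSO wells lacking enzyme for full effect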
#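 Material – in-house recombinant HK5 (HKDC1) enzyme · Quantity – HKDC1 at 5 µg/mL · Buffer or medium – pH 8.0 Tris buffer with 10 mM MgCl2 · Reagent – glucose with 1 mM ATP · Dosing – single 20 µM dose · Times – reaction time 90 min, room temperature, protected from light · Technique – resorufin fluorescence at 613 nm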
# ATG4B inh: blocks human ATG4B protease cleavage of LC3 substrate; Q9Y4P1; ATG4B cleavage of LC3-PLA2, NBD-HPC fluorescence, 1 h; inhibition, % at 8.33 µM; 340,000 compounds, 0.51% hits; AID 504462; in the data active means inhibition above about 40%
# Target sequence (Q9Y4P1 whole entry, looked up): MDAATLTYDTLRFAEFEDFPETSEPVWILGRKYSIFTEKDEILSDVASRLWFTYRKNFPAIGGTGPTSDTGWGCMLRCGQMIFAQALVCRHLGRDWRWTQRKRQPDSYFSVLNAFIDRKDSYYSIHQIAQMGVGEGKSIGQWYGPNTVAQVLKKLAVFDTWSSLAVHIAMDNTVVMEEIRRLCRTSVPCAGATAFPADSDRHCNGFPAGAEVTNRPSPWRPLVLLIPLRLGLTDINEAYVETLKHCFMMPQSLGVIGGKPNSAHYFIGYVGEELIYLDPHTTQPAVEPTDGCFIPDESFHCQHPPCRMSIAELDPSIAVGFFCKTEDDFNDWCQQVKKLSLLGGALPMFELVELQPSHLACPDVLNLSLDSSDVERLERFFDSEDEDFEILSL
# Diaph act CS: counter-screen for diaphorase-based assays: diaphorase activators and chemical reducers; 190,000 compounds, 0.005% hits; activation factor at 20 µM; Diaphorase/resazurin coupled assay, resorufin fluorescence, 16 min; hits give high values; 1 = vehicle wells, 0 = NADH-free wells;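 active means diaphorase activity raised at least twofold by the compound at 20 µM; inactive means activation factor below 2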
#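 test system = bacterial diaphorase enzyme (C. kluyveri) | quantity = enzyme 0.07 U/mL final | reagent = NADH substrate 0.114 mM plus resazurin dye 0.1 mM, final | incubation = 16 min enzyme reaction, ambient temperature | buffer or medium = HEPES pH 7.4 buffer with MgCl2 and Tween 20 | signal = fluorescence of resorufin, 544 nm excitation, 590 nm emission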
# Diaph inh CS: diaphorase inhibition or chemical oxidation counter-screen. 190,000 compounds, 0.69% hits. inhibition, % at 20 µM. diaphorase resazurin-to-resorufin fluorescence, NADH, 16 min; bacterial (C. kluyveri) enzyme, not human;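 active means primary screen inhibition at 20 µM above a set limit, cut at about 50% in these data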;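 further: plate controls were DMSO with full reaction for no effect and wells lacking NADH for full effect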
#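 Assay system: diaphorase enzyme from Clostridium kluyveri; Input: enzyme working solution with 0.14 U/mL diaphorase; Timing: 16 min at room temperature; Technique: resorufin fluorescence, excitation 544 nm, emission 590 nm; Benchmarks: positive control minus NADH, DMSO neutral control.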
# An asterisk follows results filed as active; . = no result shown. Most compounds without a hit are left out; they make up all but 1.4% or so of the library.
SMILES,CTSL1 counter,HKDC1 inh,ATG4B inh,Diaph act CS,Diaph inh CS
CC(C)c1ccc(C2CC(c3ccc(Br)cc3)=NN2C(N)=S)cc1 (stereo not given),19.9*,7.2,-5.1,0.8,16.9
COC(C[C@H]1O[C@H]1C(=O)[C@H](C)OCc1ccccc1)OC,75.9*,-2.9,-2.7,.,.
CCOc1ccc(Nc2ncnc3c2cnn3C)cc1,-2.1,-1.3,-6.8,.,.
Cc1ccc(-n2nc3c(=O)n(C(C)C(=O)NCc4ccc(Cl)cc4)nc(C)c3c2C)cc1 (stereo not given),-2.6,-1.4,-1.4,.,.
Cc1c(N=c2c(=O)c3ccccc3c2=O)c(=O)n(-c2ccccc2)n1C,56.4*,.,.,.,.
O=C(N/N=C\c1cccc(Cl)c1)c1ccc(Cn2cc(Br)c([N+](=O)[O-])n2)o1,2.7,2.1,-3.1,1,0.6
COc1ccc(CCNC(=O)c2cnn3c(C(F)F)cc(C)nc23)cc1OC,-2.4,30.7,-1.2,0.2,78.5*
Cc1cccc(CCNC(=O)CCc2nc(-c3ccccc3F)no2)c1,-1.3,-7.6,-4.9,0.8,21.3
Cc1sc2nc[nH]c(=S)c2c1-c1ccccc1,0.8,9.1,-9.3,0.2,81.8*
CCN(CC)S(=O)(=O)c1cccc(-c2n[nH]c(=S)n2/N=C/c2ccc(OC)cc2)c1,4.1,-2.0,17.2,0.2,78.5*
CC(/C=C/c1ccc(N(C)C)cc1)=N\N=C(/N)SC1CC(=O)N(c2ccc(C(=O)O)cc2)C1=O (stereo not given),22.4*,-7.6,1.4,1,-2.3
Cc1nn(-c2ccccc2)c(C)c1C(=O)OC(C)C(=O)NC1CCCCC1 (stereo not given),.,7.2,-3.2,.,.
Cc1ccc(C2CC(c3ccccc3)=NN2C(=S)Nc2ccccc2)o1 (stereo not given),4.4,10.2,-2.6,0.2,76.3*
O=c1[nH]c(N2CCOCC2)cc2ccccc12,55.9*,5.9,9.5,.,.
Cc1cc(C)cc(NC(=O)CN2CCC(C(=O)c3ccccc3)CC2)c1,0.5,-2.4,-6.1,.,.
Oc1oc(-c2cccc3ccccc23)nc1/C=N/c1nccs1,22.4*,0.8,3.2,0.9,8.6
COc1cccc(NC(=O)COC(=O)c2cc(=O)c3ccccc3o2)c1,.,4.3,-2.9,.,.
CCCNC(=S)Nc1ccc2nc(-c3ccccn3)c(-c3ccccn3)nc2c1,-0.1,7.7,-4.2,0.5,52.2*
CCc1cccc(CC)c1NC(=S)/C(=C(\[O-])c1ccc(Cl)s1)[n+]1ccccc1,34.2*,-9.4,-1.6,0.9,5.7
c1coc(-c2nc(-c3ccco3)c(-c3ccco3)nc2-c2ccco2)c1,2.1,68.3*,38.6,0.1,94.1*
O=c1[nH]cn[nH]1,19.0*,-3.7,-6.1,0.9,7.9
O=C(NNC(=S)Nc1ccc(F)cc1)c1cccc([N+](=O)[O-])c1,0.0,-2.4,18.2,.,.
COc1ccc(S(=O)(=O)Nc2ccccc2C(=O)OC2CCCN(C)C2)cc1OC (stereo not given),27.4*,-8.9,-15.6,0.9,12.0
CC(C)C[C@H](NC(=O)OC(C)(C)C)C(=O)N[C@@H](CO)[C@H](O)[C@@H]1C[C@@H]1C(=O)N(C)C,12.9,-5.4,1.5,.,.
CCOC(=O)C1CCN(C(=O)/C=C/c2ccc3c(c2)OCO3)CC1,-1.3,-6.6,-3.5,.,.
SMILES,CTSL1 counter,HKDC1 inh,ATG4B inh,Diaph act CS,Diaph inh CS
CC(Oc1ccc2c(-c3ccccc3)cc(=O)oc2c1)C(=O)N1CCC[C@@H]1C(N)=O (stereo not given in full),42.4*,2.9,-19.4,.,.
CCOC(=O)C(C(=O)OCC)N(C#N)c1nc(SC)nc(N(C)C)n1,85.6*,-1.9,-5.6,0.9,14.8
Cc1nc2c(nc1C)C(=O)c1ccccc1C2=O,.,5.8,-0.8,.,.
CCOC(=O)CNc1nc(C#N)nc(N2CCOCC2)n1,22.8*,-0.1,-7.8,0.9,7.2
O=C1c2sc3nc4n(c(=O)c3c2CCC1Br)CCCCC4 (stereo not given),0.8,9.4,-4.0,0.4,62.5*
O=C(C1CCCO1)N1CCN(Cc2c(O)ccc3ccccc23)CC1 (stereo not given),-1.6,15.0,-4.8,0.4,56.3*
COc1ccc(CN2C(=O)c3cccnc3C2=O)cc1S(=O)(=O)NC(C)C,-4.7,-1.3,-9.9,.,.
CN(C)c1nc(C#N)nc(N2CCOCC2)n1,52.8*,-6.1,1.8,0.9,9.2
Cc1ccc(C)c(NC(=S)Nc2cccc3cnccc23)c1,0.3,19.5,0.7,0.4,55.4*
CC(C)CC(NC(=O)c1ccc(Cl)cc1)C(=O)OCC(=O)c1ccc2c(c1)NC(=O)CO2 (stereo not given),24.6*,-1.3,1.1,0.9,10.6
O=C(c1cn(Cc2ccccc2)nc1-c1ccccc1)N1CCN(c2ccccn2)CC1,.,-0.4,-59.4,.,.
NC(=O)c1cc(C(=O)c2ccc(Cl)cc2)c[nH]1,-3.4,-2.0,1.7,1,0.0
CS(=O)(=O)c1ccccc1C(=O)NC1CCCc2ccccc21 (stereo not given),20.7*,-8.1,-3.3,0.9,7.9
Cc1ccc(N=Cc2cccc(O)c2O)c(C)c1,-0.8,.,.,0.3,66.7*
CC1CCCN(C(=O)COC(=O)C2=COCCO2)C1 (stereo not given),.,-1.4,-5.0,.,.
O=S(=O)(c1ccc(NC(=S)NN=Cc2ccccc2O)cc1)N1CCCCC1,.,-33.0,0.4,.,.
COc1ccc(S(=O)(=O)N(C)CC(=O)Nc2ccc(C)cc2)cc1OC,-1.6,-7.9,-11.7,0.3,65.2*
COC(=O)CSc1cc([N+](=O)[O-])ccc1NC(=O)OC,18.6*,-0.2,-11.9,1,-1.5
CSc1ccccc1C(=O)NC1CCCc2ccccc21 (stereo not given),6.0,-10.2,5.0,.,.
Cc1ccc(N2NC(=O)/C(=C/c3ccc(-c4ccc(Cl)c(C(=O)O)c4)o3)C2=O)cc1C,-0.7,5.8,-3.2,0.8,22.8
CCOC(=O)c1c(NC(=O)CSc2nnc3c(Cl)cc(Cl)cn23)sc2c1CCC2,2.3,25.6,-8.8,0.3,68.8*
CC(=O)c1c(C)[nH]c(C(=O)N2CCN(c3ccccn3)CC2)c1C,-1.2,-3.8,-2.2,.,.
Cc1ccc(C(=O)Cn2c(=N)n(N)c3ccccc32)cc1,-1.6,-7.1,-5.2,.,.
Cc1nc2cc(C)c(C)cc2s1,-2.7,15.3,8.3,1,2.8
COc1ccc(-c2cc(=O)oc3cc(OC(C)C(=O)O)ccc23)cc1 (stereo not given),3.2,9.4,-10.5,0.9,8.7
Cc1cc(/C=c2/sc3nc4ccccc4n3c2=O)c(C)n1-c1ccccn1,-4.5,4.6,1.8,0.5,52.1*
CCC(=O)Nc1ccc(NC(=O)CSc2nnnn2-c2ccc3c(c2)OCCO3)cc1,0.7,8.7,-4.4,1.2,-19.3
Cc1ccc(C(=O)Cn2ncsc2=N)cc1,61.9*,-4.9,2.6,0.9,8.9
CC(C)NC(=O)CC(c1ccccc1)c1cc(Br)ccc1O (stereo not given),-2.8,-9.6,-12.5,1.1,-6.0
